Molecules are shown by their SMILES.

Series [1] has as its system L1210. The experiment in a line: Impact (100 uM) on polyamine(Put) pools in L1210 cells, expressed relative to untreated controls (control = 100%). Format: functional, Mus musculus. In a few lines: (§1)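 Logarithmic-phase murine L1210 cells grown 48 h with analogue at the stated concentration. Cells washed twice in cold RPMI-1640 and extracted with 0.6 N perchloric acid; supernatants held at -20 °C, then analysed by HPLC. Put, Spd and Spm given relative to untreated controls (100%); intracellular analogue given as pmol/10^6 cells.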

Series [2] deals with L1210. The experiment in a line: Impact (100 uM) on polyamine(Spd) pools in L1210 cells, expressed relative to untreated controls (control = 100%). Format: functional, Mus musculus. In a few lines: as §1
Series [3] concerns L1210. The series is described as follows: Impact (100 uM) on polyamine(Spm) pools in L1210 cells, expressed relative to untreated controls (control = 100%). Format: functional, Mus musculus. In a few lines: as §1
A short description of series [4]: Titrimetrically measured pKa2 value of the compound. The conditions noted are these: read-out: pKa2. Format: physicochemical. The essentials: (§2)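 pKa values determined by titration; relative abundance of each ionic species then calculated for pH 7.4.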
Series [5] addresses T1, Ornithine decarboxylase (Mus musculus) (UniProt P00860).
T1 sequence (whole entry): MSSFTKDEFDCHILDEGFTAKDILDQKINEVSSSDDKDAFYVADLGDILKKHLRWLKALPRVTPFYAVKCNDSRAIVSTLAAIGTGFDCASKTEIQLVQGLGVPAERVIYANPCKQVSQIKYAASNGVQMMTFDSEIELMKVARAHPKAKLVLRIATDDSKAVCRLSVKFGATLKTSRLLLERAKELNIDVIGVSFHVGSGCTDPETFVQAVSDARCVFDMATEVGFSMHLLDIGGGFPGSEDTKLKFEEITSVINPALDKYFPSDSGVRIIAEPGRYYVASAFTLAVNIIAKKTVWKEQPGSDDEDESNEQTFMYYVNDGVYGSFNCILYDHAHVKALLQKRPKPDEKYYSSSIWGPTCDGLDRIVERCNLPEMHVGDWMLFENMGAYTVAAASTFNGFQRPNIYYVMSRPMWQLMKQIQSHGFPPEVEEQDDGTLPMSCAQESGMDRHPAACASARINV
The experiment in a line: Impact on polyamine biosynthetic enzyme, Ornithine decarboxylase in L1210 cells treated with the compound for 4 hr. Format: cell-based. On the set-up: concentration or dose not given beside the values. In a few lines: (§3)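 L1210 cells treated with analogue: 4 h for ODC, 6 h for AdoMetDC, 48 h for SSAT. ODC and AdoMetDC measured as 14CO2 released from [14C]carboxyl-labeled L-ornithine or S-adenosyl-L-methionine. SSAT measured as [14C]acetylspermidine formed from SPD and [14C]acetyl-CoA. Triplicate runs, each with untreated and positive controls (10 μM DENSPM for ODC and AdoMetDC). Activity given as % of untreated control.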

In series [6] the test system is L1210. The experiment in a line: Impact on polyamine biosynthetic enzyme, S-adenosyl-L-methionine decarboxylase in L1210 cells treated with the compound for 6 hr. Format: cell-based. On the set-up: concentration or dose not given beside the values. In a few lines: as §3
The subject of series [7] is L1210. The experiment in a line: Level (100 uM) in L1210 cells. Format: functional, Mus musculus. The essentials: as §1
Series [8] can be described thus: Titrimetrically measured pKa1 value of the compound. The conditions noted are these: read-out: pKa1. Format: physicochemical. The essentials: as §2
Series [9] can be described thus: Titrimetrically measured pKa4 value of the compound. Format: physicochemical. The settings on record: read-out: pKa4. The essentials: as §2
Series [10] deals with Spermidine/spermine N(1)-acetyltransferase (SAT) (Mus musculus) (UniProt Q6P8J2+P48026). The experiment in a line: Impact on polyamine biosynthetic enzyme Spermidine N-acetyl-transferase in L1210 cells treated with the compound for 48 hr. Format: cell-based. On the set-up: concentration or dose not given beside the values. In a few lines:
as §3

A short description of series [11]: Titrimetrically measured pKa3 value of the compound. Format: physicochemical. The conditions noted are these: read-out: pKa3. In a few lines:
as §2

Series [12] relates to L1210. The series is described as follows: Concentration inhibiting radiolabeled spermidine transport in L1210 cells. Format: functional, cell-based, Mus musculus. In a few lines:
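Competition with [3H]- or [14C]spermidine uptake into L1210 leukemia cells. Cells incubated 20 min at 37 °C in RPMI-1640 with 1, 2, 4, 6, 8 and 10 μM radiolabeled SPD, alone or plus 10, 25 or 50 μM analogue. Cells pelleted at 0–4 °C, washed with cold medium containing 1 μM SPD, NaOH-dissolved, then scintillation counted. Ki taken from Lineweaver–Burk plots as simple competitive inhibition.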

Series [13] deals with L1210. The experiment in a line: Inhibitory concentration against L1210 cells on 96h incubation. Format: functional, cell-based. The conditions noted are these: Mus musculus, L1210, 96 h. The essentials: (§4)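 Murine L1210 leukemia cells in suspension in RPMI-1640 with 10% NuSerum, HEPES-MOPS and 1 mM aminoguanidine, 37 °C, 5% CO2. Log-phase cultures at (0.5-1.0) × 10^5 cells/mL treated with filtered aqueous analogue for 48 h, then reseeded and grown a further 48 h. Cells counted by Coulter counter. IC50 is the concentration giving 50% of control growth, corrected for initial inoculum.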

The subject of series [14] is L1210. The series is described as follows: Inhibitory concentration against L1210 cells on 96 hr incubation. Format: functional, cell-based. The settings on record: Mus musculus, L1210, 96 h. The essentials:
as §4

Series [15] deals with L1210. The experiment in a line: Impact (2 uM) on polyamine(Spm) pools in L1210 cells, expressed relative to untreated controls (control = 100%). Format: functional, Mus musculus. In a few lines:
as §1

In series [16] the test system is L1210. The series is described as follows: Level (2 uM) in L1210 cells. Format: functional, Mus musculus. In a few lines:
as §1

Series [17] concerns L1210. The experiment in a line: Impact (2 uM) on polyamine(Put) pools in L1210 cells, expressed relative to untreated controls (control = 100%). Format: functional, Mus musculus. In a few lines: as §1
The subject of series [18] is L1210. The series is described as follows: Impact (2 uM) on polyamine(Spd) pools in L1210 cells, expressed relative to untreated controls (control = 100%). Format: functional, Mus musculus. The essentials: as §1
Series [19] deals with L1210. The experiment in a line: Level (30 uM) in L1210 cells. Format: functional, Mus musculus. The essentials:
as §1

In series [20] the test system is L1210. The series is described as follows: Impact (30 uM) on polyamine(Put) pools in L1210 cells, expressed relative to untreated controls (control = 100%). Format: functional, Mus musculus. The essentials: as §1
Series [21] deals with L1210. The series is described as follows: Impact (30 uM) on polyamine(Spm) pools in L1210 cells, expressed relative to untreated controls (control = 100%). Format: functional, Mus musculus. In a few lines: as §1
Series [22] relates to L1210. The series is described as follows: Impact (30 uM) on polyamine(Spd) pools in L1210 cells, expressed relative to untreated controls (control = 100%). Format: functional, Mus musculus. In a few lines:
as §1

Spermidine/spermine N(1)-acetyltransferase (SAT) (Mus musculus), sequence (P48026 whole entry, looked up): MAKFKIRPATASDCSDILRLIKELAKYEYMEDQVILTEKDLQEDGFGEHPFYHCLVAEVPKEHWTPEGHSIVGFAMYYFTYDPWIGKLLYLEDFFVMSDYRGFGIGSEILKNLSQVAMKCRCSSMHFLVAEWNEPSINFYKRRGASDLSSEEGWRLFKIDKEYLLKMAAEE
Spermidine/spermine N(1)-acetyltransferase (SAT) (Mus musculus), sequence (Q6P8J2 whole entry, looked up): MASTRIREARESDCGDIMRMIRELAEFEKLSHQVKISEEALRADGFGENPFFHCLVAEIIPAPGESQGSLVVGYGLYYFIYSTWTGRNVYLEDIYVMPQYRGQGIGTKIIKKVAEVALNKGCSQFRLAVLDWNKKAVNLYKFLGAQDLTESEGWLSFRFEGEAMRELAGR

By Ki is commonly meant the dissociation constant of the complex between target and ligand, obtained from inhibition or displacement. For orientation: IC50 means the concentration needed to halve the response being measured. As for `FC(F)(F)CNCCCNCCCCNCCCNCC(F)(F)F`, the results for the Polyamine pools with L1210 [1], in the series on L1210 [2] and in the series with L1210 [3] were 103%, 103% and 108%, respectively. In addition, the pKa in [4] stood at 9.41; in series [8], 10.5; in series [9], 4.09; in [11], 4.81. The Control in [5] was 100%; in the series with L1210 [6], 100%; in series [10] it was 97%. Also, the Analogue level with L1210 [7] is given as <20 pM (10e6*cells)-1. The Ki in the series on L1210 [12] was found to be 285 µM. For the same compound, the IC50 with L1210 [13] is > 100 µM.
In the case of `NCCCNCCCCNCCCN` [SPERMINE], the pKa in [4] was 10.1; in [8] it was 10.9; in series [9] it was 7.95; in [11], 8.82.
As for `c1cc(CNCCCCNCc2ccncc2)ccn1`, the Polyamine pools with L1210 [1] was 87%; with L1210 [2], 95%; in the series on L1210 [3], 99%. Also, the pKa amounted to 7.64 in series [4], 9.23 in series [8], 3.77 in [9] and 4.43 in [11]. The compound further gave an IC50 with L1210 [14] of 80 µM. In addition, the Control in series [5] was 90%; in the series with L1210 [6] it was 100%; in [10], 87%. Further, in the series on L1210 [12], the Ki is > 500 µM.
As to `C(CCNCC1CCNCC1)CNCC1CCNCC1`, the pKa in series [4] came to 10.7; in [8] it was 10.9; in [9] it was 8.45; in [11], 9.43. The same compound yielded an IC50 in the series with L1210 [14] of 0.1 µM. The Control in series [5] was 6%; in the series with L1210 [6], 39%; in series [10], 325%. The Polyamine pools in the series with L1210 [15] was 50%; with L1210 [17], 0%; in the series on L1210 [18] it was 5%. In addition, the Analogue level in the series on L1210 [16] is given as 2518 pM (10e6*cells)-1. The inhibition constant Ki with L1210 [12] turned out to be 4.9 µM.
Consider `CCNCCCNCCCCNCCCNCC` [BIS(ETHYL)SPERMINE], for which, in the series with L1210 [19], the Analogue level is recorded as 1780 pM (10e6*cells)-1. In addition, the Polyamine pools in the series with L1210 [20] was determined as 0%; in the series on L1210 [21] it was 22%; with L1210 [22], 0%. Moreover, the Control was 3% in series [5], 28% in the series on L1210 [6] and 460% in series [10]. Besides, 0.2 µM corresponded to half-maximal inhibition with L1210 [13] (IC50).
Take `c1cc(CCNCCCCNCCc2ccncc2)ccn1`: the values for the Polyamine pools in the series on L1210 [1], in the series on L1210 [2] and with L1210 [3] were 124%, 85% and 96%, respectively. Also, the pKa in series [4] was 8.85; in series [8], 9.81; in series [9] it was 4.93; in series [11], 5.69. Also, in the series on L1210 [14], the IC50 is > 100 µM. Besides, the Control turned out to be 100% in series [5], 100% with L1210 [6] and 140% in series [10]. Also, in the series on L1210 [12], the Ki was > 500 µM.
